Only some compounds are listed: those with a hit (about 4.8% of all), similar ones and a draw of the others.
SUMO Mot1 rescue – blocks SUMOylation pathway, rescuing yeast Mot1-301 growth; hit rate 1% among 320,000; S. cerevisiae Mot1-301 growth rescue, ATP luminescence, 38.5C; percent above DMSO median, 100 means doubled; growth rescue, % at 18.8 µM; AID 2716;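 active = every valid replicate shows activation above 250% relative to neutral control wells; inactive = the rest, any valid replicate at or below 250%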
Efflux pump inh – blocks antifungal efflux pumps in multiplex yeast assay | S. cerevisiae Candida pump triplex, Nile Red efflux | inhibition, % at 10 µM | hit rate 0.44% among 330,000;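 active = plate passing quality check with inhibition over a set limit, or well fluorescence over plate mean plus 4 SD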;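 also: Nile Red retained in pooled yeast measured as flow cytometry median fluorescence; higher means more Nile Red kept so more efflux inhibition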
T cruzi repl – blocks replication of Trypanosoma cruzi. T. cruzi beta-gal in NIH3T3, luminescence, 90 h. inhibition, % (test concentration not listed). hit rate 1.4% among 300,000. AID 1885;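 active = mean inhibition across valid replicates above about 55%, limit read from the data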;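 also: signal also drops with host cell toxicity which is not excluded here; higher percent means less beta-gal luminescence so fewer parasites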
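Material: NIH/3T3 host cells with β-galactosidase reporter T. cruzi; Input: 5,000 host fibroblasts per well; Medium: DMEM, 2% fetal bovine serum; Compound: 50 nL DMSO compound solution per well; Schedule: 3 h host attachment, then at least 90 h co-culture; Detection: luminescent β-galactosidase signal after 60 min lysis.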
Beta apoptosis – beta cell apoptosis inhibition. hit rate 0.8% among 300,000. protection from apoptosis, % (test concentration not listed). INS-1E cytokine-induced death, ATP luminescence, 48 h; percent of positive-control rescue, neutral wells zero;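 active = Every replicate reaches about 75%, or at least half do and their mean reaches it too, limit read from the data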;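 also: higher means more ATP so stronger rescue from cytokine killing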
CSC inhib – cancer stem cell inhibition | cancer stem cell-like cells viability, luminescence | hit rate 1.1% among 300,000 | inhibition, % at 7.5 µM | AID 2717; in the data active = inhibition above about 75%; tested in HMLE shEcad cells
WT yeast gro inh – growth inhibition of WT yeast, mitochondrial fusion screen; mitochondrial fusion phenotypic screen, WT strain; AID 1362; hit rate 2.1% among 190,000; inhibition, % at 10 µM; in the data active = inhibition above about 58%; tested in S. cerevisiae
Yeast Mot1 SUMO – inhibits SUMO pathway, affecting Mot1-301 yeast growth. 2,300 tested, under 10 active. shares compounds with SUMO Mot1 rescue. growth activity, percent, % at 42 µM. S. cerevisiae Mot1-301 galactose growth, ATP luminescence, 24 h; -100 = growth of slx-deleted rescue strain;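 active = Signal drops as the depositor expects, and the fitted half-maximal dose is no more than ten times the top valid tested dose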;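 also: more negative values mean stronger growth rescue toward the control strain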
Of the large screens only hits and unclear results are named; the others gave an inactive call (follow-up assays come after a bar, where shown).

CCn1c(=O)n(CC)c2cc(N3CCCC3)c(NC(=O)c3ccccc3F)cc21	none (no result: WT yeast gro inh)
Cc1cnc(=O)[nH]c1SCC(=O)c1ccc(F)cc1	SUMO Mot1 rescue 436 (no result: WT yeast gro inh) | Yeast Mot1 SUMO inactive
COc1ccc(C(=O)N(CCc2ccccc2)Cc2ccccc2)c(OC)n1	SUMO Mot1 rescue 658 (no result: WT yeast gro inh) | Yeast Mot1 SUMO inactive
COc1cc2c(cc1OC)CN(CC(=O)Nc1ccc(F)cc1)C(C(=O)O)C2 (stereo not given)	none (no result: WT yeast gro inh)
S=c1[nH]ccn1-c1cccc(Cl)c1	SUMO Mot1 rescue 479 (no result: Beta apoptosis) | Yeast Mot1 SUMO inactive
O=C(Nc1ncc(Cc2ccccc2)s1)c1cccs1	none
COc1ccc(C(=O)NNC(=O)c2ccc3ccccc3n2)cc1	none (no result: T cruzi repl, WT yeast gro inh)
NS(=O)(=O)c1ccc(CCNC(=O)c2ccc([N+](=O)[O-])s2)cc1	SUMO Mot1 rescue 389 (no result: WT yeast gro inh) | Yeast Mot1 SUMO inactive
O=C(NNC(=O)c1ccc(-n2cncn2)c([N+](=O)[O-])c1)c1cccc(Cl)c1	none (no result: WT yeast gro inh)
CN(C)c1nc(N/N=C/c2c[nH]c3ccccc23)nc(N2CCOCC2)n1	none
O=C(CSc1nnnn1-c1cccc(F)c1)NC1CCCCC1	none (no result: T cruzi repl, WT yeast gro inh)
Cc1nc2ccc(NC(=O)c3ccc([N+](=O)[O-])cc3[N+](=O)[O-])cc2s1	T cruzi repl 79.4
CS(=O)(=O)N(CCc1ccccc1)CC(=O)NCc1cccnc1	SUMO Mot1 rescue 854 (no result: CSC inhib) | Yeast Mot1 SUMO inactive
CC(Oc1cccc(Cl)c1)C(=O)NCCCCc1ccccc1 (stereo not given)	none
OC(COc1ccccc1)Cn1c2ccccc2c2ccccc21 (stereo not given)	SUMO Mot1 rescue 374, WT yeast gro inh 80 (no result: Beta apoptosis) | Yeast Mot1 SUMO inactive
S=c1[nH]nc(-c2ccncc2)n1CC1CCCO1 (stereo not given)	none
O=c1cc(-c2ccccc2)nc(N2CCN(Cc3ccccc3)CC2)[nH]1	SUMO Mot1 rescue 479 | Yeast Mot1 SUMO inactive
N=C1C(c2ccccc2)=C(O)CN1CCO	none
COc1cc(CN2CCN(C(=O)c3ccccc3F)CC2)cc(OC)c1OC	none (no result: WT yeast gro inh)
CCCC(=O)NC(C)C(c1cccs1)N1CCN(C)CC1 (stereo not given)	none (no result: CSC inhib)
O=C(OCC#CCSc1nnc(-c2ccccc2)o1)c1cc2ccccc2o1	SUMO Mot1 rescue 582 | Yeast Mot1 SUMO inactive
Cc1c(NC(=O)CN2C(=O)NC(C)(c3ccc(OC(F)F)cc3)C2=O)c(=O)n(-c2ccccc2)n1C (stereo not given)	SUMO Mot1 rescue 379 (no result: WT yeast gro inh) | Yeast Mot1 SUMO inactive
CCOc1ccc(-c2nc(C#N)c(N3CCOCC3)o2)cc1	SUMO Mot1 rescue 417 (no result: Beta apoptosis) | Yeast Mot1 SUMO inactive
CCOc1ccc2[nH]c(=O)c(CN(Cc3cccs3)C(CC)c3nnnn3C(C)(C)CC)cc2c1 (stereo not given)	none (no result: SUMO Mot1 rescue, Efflux pump inh, Beta apoptosis, CSC inhib)
COc1ccc(CCc2nnc(CCC(=O)NCc3cc(C(C)C)no3)o2)cc1	none
COc1ccc(CCCC(=O)N/N=C/c2ccccc2OC)cc1	none (no result: CSC inhib)
COc1ccc(Cl)cc1CN1CCOCC1	none (no result: WT yeast gro inh)
N#Cc1ccc(OCC(=O)N/N=C(\CCC(=O)O)c2cccs2)cc1	none
CN(C)S(=O)(=O)N1CCc2ccccc2C1	SUMO Mot1 rescue active (no result: CSC inhib) | Yeast Mot1 SUMO inactive
C=CCNc1nnc(SC2CC(=O)N(c3ccc(OCCC)cc3)C2=O)s1 (stereo not given)	SUMO Mot1 rescue active | Yeast Mot1 SUMO inactive
COc1ccc(N2CC(C)Cn3c2nc2c3c(=O)[nH]c(=O)n2C)cc1 (stereo not given)	none (no result: SUMO Mot1 rescue, CSC inhib)
COc1ccc(S(=O)(=O)Nc2ccc(Cc3ccncc3)cc2)cc1C	none (no result: WT yeast gro inh)
Cc1nc(/C(N)=N/OC(=O)c2c(-c3ccccc3Cl)noc2C)cs1	none (no result: WT yeast gro inh)
CCOc1ccc(N2CC(C(=O)OC)CC2=O)cc1 (stereo not given)	SUMO Mot1 rescue 385 | Yeast Mot1 SUMO inactive
CC(=O)Nc1ccc(NC(=O)c2nc(-c3ccccc3)oc2C)cc1	none (no result: Beta apoptosis)
CC(=O)Cc1nsc(Nc2cccc(C)c2)n1	SUMO Mot1 rescue 901 (no result: T cruzi repl) | Yeast Mot1 SUMO inactive
